The record followed here is ChEMBL document CHEMBL1126988, “Quinolone antibacterials containing the new 7-[3-(1-aminoethyl)-1- pyrrolidinyl] side chain: the effects of the 1-aminoethyl moiety and its stereochemical configurations on potency and in vivo efficacy” (J Med Chem, 1993).

Assay [1] concerns Staphylococcus aureus. Briefly: Minimum inhibitory concentration was evaluated in vitro against Staphylococcus aureus UC 76. Format: functional. Put shortly:
(§1)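 Standard microtitration broth assay against a panel of 10 Gram-positive and Gram-negative organisms. MIC read in µg/mL and averaged over multiple experiments.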

The test system of assay [2] is Escherichia coli. The experiment in a line: Antibacterial activity against Escherichia coli Vogel after oral administration in mouse. Format: functional. As to conditions: Escherichia coli, po; read-out: PD50.
The test system of assay [3] is Escherichia coli. The experiment in a line: Antibacterial activity in vitro against Escherichia coli Vogel. As to conditions: Escherichia coli; read-out: MIC. Format: functional. In a few lines: as §1
In assay [4] the test system is Pseudomonas aeruginosa. The experiment in a line: Minimum inhibitory concentration was evaluated in vitro against Pseudomonas aeruginosa UI-18. Format: functional. As to conditions: Pseudomonas aeruginosa; read-out: MIC. In a few lines: as §1
For assay [5], the species on record is Mus musculus. Briefly: Compounds were evaluated for phototoxicity no-effect dose in mouse. Format: functional. Put shortly: (§2)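 Depilated female CD-1 mice, five per dose plus controls. Animals are dosed orally and then exposed daily to UV-A (320–400 nm) for 3 h, for up to 4 days or until a definite positive response. Redness or erythema relative to controls, read 24 h after irradiation, counts as positive. Reported as the highest dose with no effect (mg/kg).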

In assay [6] the test system is Streptococcus pneumoniae. The experiment in a line: Minimum inhibitory concentration was evaluated in vitro against Streptococcus pneumoniae SV-1. Format: functional. Put shortly: as §1
Assay [7] relates to Streptococcus pyogenes. The experiment in a line: Antibacterial activity measured as mouse protection against Streptococcus pyogenes C 203 after subcutaneous administration. Format: functional. The following applies: Streptococcus pyogenes, C 203, sc; read-out: PD50.
Assay [8] relates to Staphylococcus aureus. Briefly: Minimum inhibitory concentration was evaluated in vitro against Staphylococcus aureus H 228. Format: functional. Put shortly:
as §1

Assay [9] in a line: Clonogenic cytotoxicity against hamster V-79 cells. Format: functional, Cricetulus griseus, V79. In a few lines: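 Chinese hamster V-79 cells grown overnight, then drug-treated for 3 h at 37 °C. Medium is replaced with fresh medium and cells are incubated 5 days to allow colony formation. IC50 (µg/mL) is the concentration inhibiting colony formation by 50% relative to control.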

Assay [10] deals with Enterobacter cloacae. Briefly: Minimum inhibitory concentration in vitro against Enterobacter cloacae MA 2646. Format: functional. The following applies: Enterobacter cloacae; read-out: MIC.
For assay [11], the system named is Escherichia coli. The experiment in a line: Antibacterial activity against Escherichia coli Vogel after subcutaneous administration in mouse. Format: functional. As to conditions: for ED50: Escherichia coli, sc, read-out: PD50.
The subject of assay [12] is Klebsiella pneumoniae. Briefly: Minimum inhibitory concentration was evaluated in vitro against Klebsiella pneumoniae MGH2. Format: functional. As to conditions: Klebsiella pneumoniae; read-out: MIC. In a few lines: as §1
Assay [13] has as its target DNA gyrase (Escherichia coli) (UniProt P0AES6+P0AES4). Briefly: Initial inhibition as minimal concentration to induce cleavage of DNA gyrase complex. Format: protein-complex assay. In a few lines:
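DNA gyrase isolated and purified from E. coli H560. Uses the initial cleavage method with relaxed Col E1 plasmid DNA as substrate. Read-out is the lowest drug concentration (µg/mL) giving detectable cleavage, seen by agarose gel electrophoresis with ethidium bromide staining. Averaged over multiple experiments, accurate to ±50%.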

For assay [14], the system named is Enterococcus faecalis. Briefly: Minimum inhibitory concentration was evaluated in vitro against Enterococcus faecalis MGH-2. Format: functional. Put shortly:
as §1

The subject of assay [15] is Streptococcus pyogenes. Briefly: Antibacterial activity expressed as Minimum inhibitory concentration was evaluated in vitro against Streptococcus pyogenes C 203. Format: functional. Put shortly:
as §1

Assay [16] deals with Providencia rettgeri. Briefly: Minimum inhibitory concentration was evaluated in vitro against Providencia rettgeri M1771. Format: functional. The following applies: Providencia rettgeri; read-out: MIC. Put shortly:
as §1

Assay [17] deals with Streptococcus pyogenes. The experiment in a line: Compounds were evaluated in vivo for antibacterial activity for mouse protection against Streptococcus pyogenes C 203 after oral administration. Format: functional. The following applies: for ED50: C 203, po, read-out: PD50.
For assay [18], the system named is Streptococcus pyogenes. Briefly: Compounds were evaluated in vivo for antibacterial activity for mouse protection against Streptococcus pyogenes C 203 after subcutaneous administration. Format: functional. The following applies: C 203, sc, read-out: PD50.
Assay [19] is filed under the species Mus musculus. The experiment in a line: Compound was evaluated for phototoxicity no-effect dose in mouse. Format: functional. In a few lines:
as §2

The target in assay [20] is DNA gyrase (Escherichia coli, UniProt P0AES4+P0AES6). The experiment in a line: Inhibition against DNA gyrase. Format: protein-complex assay.
Assay [21] deals with Streptococcus pyogenes. The experiment in a line: Minimum inhibitory concentration was evaluated in vitro against Streptococcus pyogenes C 203. Format: functional. Put shortly: as §1
Assay [22] has as its system Streptococcus pneumoniae. Briefly: Antibacterial activity expressed as Minimum inhibitory concentration was evaluated in vitro against Streptococcus pneumoniae SV-1. Format: functional. In a few lines: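 Standard microtitration broth MIC (μg/mL), averaged from multiple experiments; one of a 10-organism Gram-positive/Gram-negative panel.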
For assay [23], the system named is Enterococcus faecalis. Briefly: Antibacterial activity expressed as Minimum inhibitory concentration was evaluated in vitro against Enterococcus faecalis MGH-2. Format: functional. Put shortly: as §1
Where [24] appears, read: Staphylococcus aureus, read-out: MIC.
[25] abbreviates: Streptococcus pneumoniae, read-out: MIC.
Setting [26] is: Enterococcus faecalis, read-out: MIC.
Setting [27] is: Streptococcus pyogenes, read-out: MIC.

In brackets after ≈: the same amount, converted by molar mass.

As to `CN[C@H](C)[C@H]1CCN(c2c(F)cc3c(=O)c(C(=O)O)cn(C4CC4)c3c2OC)C1` (racemic), the MIC worked out at 0.003 µg/mL (≈ 0.00744 µM) in assay [1] (setting [24]); 0.05 µg/mL (≈ 0.124 µM) in assay [3]; 0.8 µg/mL (≈ 1.98 µM) in assay [4]; 0.003 µg/mL (≈ 0.00744 µM) in assay [6] (setting [25]); 0.013 µg/mL (≈ 0.0322 µM) in assay [8] (setting [24]); 0.05 µg/mL (≈ 0.124 µM) in assay [10]. Further, the MIC in [12] is 0.1 µg/mL (≈ 0.248 µM); in assay [14] (setting [26]), 0.025 µg/mL (≈ 0.062 µM); in assay [15], 0.003 µg/mL (≈ 0.00744 µM); in assay [16], 0.2 µg/mL (≈ 0.496 µM). In addition, the ED50 in assay [2] was determined as 5 mg/kg; in assay [7], 0.1 mg/kg; in assay [11], 1 mg/kg. For the same compound, the Dose in assay [5] was >100 mg/kg. In assay [9], this compound had a Cytotoxicity of 33 µg/mL. In addition, the Initial inhibition in assay [13] is < 0.5 µg/mL.

With `CCNCC1CCN(c2c(F)cc3c(=O)c(C(=O)O)cn(C4CC4)c3c2F)C1` (stereo not given) [PD-117558], the ED50 in [2] amounted to 4 mg/kg; in assay [17], 1 mg/kg; in assay [18] it was 0.8 mg/kg. For the same compound, the MIC in [3] amounted to 0.05 µg/mL (≈ 0.128 µM); in [8] (setting [24]) it was 0.025 µg/mL (≈ 0.0639 µM); in [10] it was 0.1 µg/mL (≈ 0.255 µM); in assay [16], 0.2 µg/mL (≈ 0.511 µM).

Turning to `C[C@@H](N)[C@H]1CCN(c2nc3c(cc2F)c(=O)c(C(=O)O)cn3C2CC2)C1` (racemic), in assay [19], the Dose is >100 mg/kg. The MIC in [1] came out at 0.025 µg/mL (≈ 0.0694 µM); in assay [3], 0.05 µg/mL (≈ 0.139 µM); in assay [4], 0.8 µg/mL (≈ 2.22 µM); in [6] it was 0.05 µg/mL (≈ 0.139 µM); in assay [8], 0.2 µg/mL (≈ 0.555 µM); in [10] it was 0.05 µg/mL (≈ 0.139 µM). The MIC in assay [12] turned out to be 0.1 µg/mL (≈ 0.277 µM); in assay [14], 0.1 µg/mL (≈ 0.277 µM); in [21] it was 0.05 µg/mL (≈ 0.139 µM); in assay [16], 0.2 µg/mL (≈ 0.555 µM). In addition, the results for the PD50 in assay [17] and in assay [11] were 15 mg/kg and 1 mg/kg, respectively. Besides, the ED50 in [7] was found to be 5 mg/kg. For the same compound, the Cytotoxicity in [9] was determined as 84 µg/mL. For the same compound, in assay [20], the IC50 was 6.94 µM.

With `NC1CCN(c2nc3c(cc2F)c(=O)c(C(=O)O)cn3C2CC2)C1` (stereo not given), the Dose in [19] is >100 mg/kg. Also, the MIC in assay [1] (setting [24]) was 0.013 µg/mL (≈ 0.0391 µM); in assay [3], 0.013 µg/mL (≈ 0.0391 µM); in [4] it was 0.1 µg/mL (≈ 0.301 µM); in [8] (setting [24]), 0.2 µg/mL (≈ 0.602 µM); in [10], 0.025 µg/mL (≈ 0.0752 µM); in assay [12], 0.025 µg/mL (≈ 0.0752 µM). The MIC in [22] stood at 0.2 µg/mL (≈ 0.602 µM); in [14] (setting [26]), 0.2 µg/mL (≈ 0.602 µM); in [21] (setting [27]), 0.2 µg/mL (≈ 0.602 µM); in assay [16] it was 0.05 µg/mL (≈ 0.15 µM). For the same compound, the ED50 in assay [2] was found to be 2 mg/kg; in [17] (Streptococcus pyogenes) it was 32 mg/kg; in assay [7], 14 mg/kg; in [11] it was 0.6 mg/kg. Besides, the Cytotoxicity in assay [9] amounted to 98 µg/mL. Further, half-maximal inhibition in assay [20] (IC50) required 2.26 µM.

Take `CCn1cc(C(=O)O)c(=O)c2cc(F)c(N3CC[C@@H]([C@@H](C)N)C3)c(F)c21`: the MIC in assay [1] (setting [24]) was determined as 0.025 µg/mL (≈ 0.0684 µM); in [3], 0.1 µg/mL (≈ 0.274 µM); in assay [4] it was 1.6 µg/mL (≈ 4.38 µM); in assay [6] (setting [25]) it was 0.05 µg/mL (≈ 0.137 µM); in assay [8] (setting [24]), 0.1 µg/mL (≈ 0.274 µM); in assay [10], 0.1 µg/mL (≈ 0.274 µM). In addition, the MIC in assay [12] was 0.2 µg/mL (≈ 0.547 µM); in [23], 0.1 µg/mL (≈ 0.274 µM); in assay [21] (setting [27]), 0.05 µg/mL (≈ 0.137 µM); in assay [16] it was 0.4 µg/mL (≈ 1.09 µM). Besides, the ED50 came out at 15 mg/kg in assay [2], 19 mg/kg in assay [17] (Streptococcus pyogenes), 2 mg/kg in assay [7] and 2 mg/kg in assay [11].

As usually defined, the MIC is the lowest concentration that inhibits growth of the organism. By IC50 is commonly meant the concentration at which inhibition is half-maximal. Higher therefore signals weaker potency in that assay.
